The values below come from ChEMBL document CHEMBL5223076, “Optimization of kinetic stabilizers of tetrameric transthyretin: A prospective ligand efficiency-guided approach” (Bioorg Med Chem, 2020).

The species named for one assay is Homo sapiens. Put plainly: Inhibition of acid-induced fibrillogenesis of human Transthyretin Y78F mutant expressed in Escherichia coli BL21 (DE3) cells assessed as reduction in fibril formation at 40 uM incubated for 30 mins by kinetic turbidimetric assay relative to control. The essentials:
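TTR-Y78F (final 0.4 mg/mL) preincubated 30 min at 37 °C with ligand up to 40 μM in 5% DMSO at pH 7.6. Aggregation triggered by pH 4.2 acetate buffer, then A340 followed for 1.5 h at 37 °C. From the exponential fit of initial rate versus concentration, RA% is the reduction in initial rate at high inhibitor concentration relative to no inhibitor.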

Assay [1] in a line: Inhibition of acid-induced fibrillogenesis of human Transthyretin Y78F mutant expressed in Escherichia coli BL21 (DE3) cells assessed as inhibition of fibril formation incubated for 30 mins by kinetic turbidimetric assay. The essentials: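 TTR-Y78F in 20 mM K phosphate, 100 mM KCl, 1 mM EDTA, pH 7.6, preincubated with inhibitor 0–40 μM (final 5% DMSO) 30 min at 37 °C with shaking. Acidified with 400 mM KAcO/100 mM KCl/1 mM EDTA pH 4.2 to final 0.4 mg/mL TTR. A340 read at 1-min intervals for 1.5 h at 37 °C. Initial rates fitted to v0 = A + B·e^(−C[I]) to give IC50.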

A word on the inhibition: it is how much of the control response was suppressed. Broadly, the IC50 is the point on the concentration scale where inhibition reaches its midpoint. With `O=C(O)c1cc(-c2ccc(Cl)cc2F)ccc1O`, the inhibition in the assay filed under Homo sapiens was determined as 77.3%. In addition, the half-maximal inhibitory concentration (IC50) in assay [1] was found to be 21.7 µM.

For `O=C(O)c1cc(-c2c(F)cc(F)cc2Cl)cc(Br)c1O`, the inhibition in the assay listed under Homo sapiens stood at 89%. Also, in assay [1], the concentration for half-maximal inhibition (IC50) was found to be 3.6 µM.

As for `O=C(O)c1cc(-c2ccc(Cl)cc2F)cc(I)c1O`, the inhibition in the assay listed under Homo sapiens stood at 88.5%. In addition, in assay [1], the half-maximal inhibitory concentration (IC50) was 3.9 µM.

Regarding `COc1cc(F)ccc1-c1ccc(O)c(C(=O)O)c1`, the inhibition in the assay listed under Homo sapiens was found to be 87.8%. In assay [1], the 50% inhibitory concentration (IC50) was 6 µM.

`O=C(O)c1cc(-c2c(F)cc(F)cc2Cl)ccc1O`: the inhibition in the assay filed under Homo sapiens turned out to be 89.1%. Further, the IC50 in assay [1] was 7.2 µM.

Regarding `O=C(O)c1cc(-c2ccc(F)cc2C(F)(F)F)cc(I)c1O`, in the assay filed under Homo sapiens, the inhibition was 87%. Moreover, in assay [1], the IC50 came out at 7.2 µM.

As to `O=C(O)c1cc(-c2ccc(F)cc2F)cc(I)c1O`, the inhibition in the assay filed under Homo sapiens was 94%. In addition, in assay [1], the IC50 turned out to be 4.2 µM.

Regarding `COC(=O)[C@@H](C)NC(=O)c1cc(-c2c(F)cc(F)cc2Cl)cc(I)c1O`, the inhibition in the assay listed under Homo sapiens turned out to be 89%. In assay [1], the half-maximal inhibitory concentration (IC50) amounted to 6 µM.

Regarding `COc1cc(F)ccc1-c1cc(I)c(O)c(C(=O)O)c1`, the inhibition in the assay filed under Homo sapiens was found to be 90.3%. Besides, the IC50 in assay [1] came to 5.3 µM.

Take `O=C(O)c1cc(-c2c(F)cc(F)cc2Cl)cc(I)c1O`: the inhibition in the assay filed under Homo sapiens came to 91%. Also, in assay [1], the IC50 is 4.6 µM.

On to `O=C(O)c1cc(-c2ccc(F)cc2C(F)(F)F)ccc1O`, for which the inhibition in the assay filed under Homo sapiens was 60.4%. Besides, in assay [1], the 50% inhibitory concentration (IC50) was 23.1 µM.

For `CCOc1cc(F)ccc1-c1cc(I)c(O)c(C(=O)O)c1`, the inhibition in the assay filed under Homo sapiens came out at 91.1%. In addition, the half-inhibitory concentration (IC50) in assay [1] is 5.1 µM.

Take `CCOc1cc(F)ccc1-c1ccc(O)c(C(=O)O)c1`: the inhibition in the assay listed under Homo sapiens is 88.8%. Besides, in assay [1], the IC50 was 6.1 µM.

`CCOc1cc(F)ccc1-c1cc(Br)c(O)c(C(=O)O)c1`: the inhibition in the assay filed under Homo sapiens is 89.9%. Moreover, in assay [1], the IC50 is 4.3 µM.

As for `COC(=O)CCNC(=O)c1cc(-c2c(F)cc(F)cc2Cl)cc(I)c1O`, the inhibition in the assay filed under Homo sapiens stood at 90%. For the same molecule, the IC50 in assay [1] is 3.7 µM.

Take `COc1cc(F)ccc1-c1cc(Br)c(O)c(C(=O)O)c1`: the inhibition in the assay listed under Homo sapiens is 95.5%. Also, the half-maximal inhibitory concentration (IC50) in assay [1] was 5.2 µM.
